Columns and labels:
[1] = target: Kappa-type opioid receptor (Homo sapiens, UniProt P41145); assay: Displacement of [125I]IOXY from human recombinant kappa opioid receptor expressed in CHO cells
How it was run: (§1)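 Radioligand displacement run in CHO cells stably transfected to express the μ-, δ- or κ-opioid receptor, each receptor in its own line. The method follows the authors' earlier procedure. Each value comes from n=3 determinations.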

[2] = target: Delta-type opioid receptor (Homo sapiens, UniProt P41143); assay: Displacement of [125I]IOXY from human recombinant delta opioid receptor expressed in CHO cells; how it was run: as §1
Mu-type opioid receptor = Mu-type opioid receptor (Homo sapiens, UniProt P35372); assay: Displacement of [125I]IOXY from human recombinant mu opioid receptor expressed in CHO cells; how it was run: as §1
Mu-type opioid receptor, sequence (P35372 whole entry): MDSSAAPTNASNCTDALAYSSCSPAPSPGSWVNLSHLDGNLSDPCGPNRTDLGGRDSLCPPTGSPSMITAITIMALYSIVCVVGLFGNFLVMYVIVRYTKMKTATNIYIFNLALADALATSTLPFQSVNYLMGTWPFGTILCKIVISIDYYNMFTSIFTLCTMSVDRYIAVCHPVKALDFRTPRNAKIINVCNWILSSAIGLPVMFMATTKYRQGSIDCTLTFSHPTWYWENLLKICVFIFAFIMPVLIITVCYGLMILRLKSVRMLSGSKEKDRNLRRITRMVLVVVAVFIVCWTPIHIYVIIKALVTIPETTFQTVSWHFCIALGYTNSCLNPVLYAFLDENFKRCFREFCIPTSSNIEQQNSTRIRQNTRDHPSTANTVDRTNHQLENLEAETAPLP

Kappa-type opioid receptor, sequence (P41145 whole entry): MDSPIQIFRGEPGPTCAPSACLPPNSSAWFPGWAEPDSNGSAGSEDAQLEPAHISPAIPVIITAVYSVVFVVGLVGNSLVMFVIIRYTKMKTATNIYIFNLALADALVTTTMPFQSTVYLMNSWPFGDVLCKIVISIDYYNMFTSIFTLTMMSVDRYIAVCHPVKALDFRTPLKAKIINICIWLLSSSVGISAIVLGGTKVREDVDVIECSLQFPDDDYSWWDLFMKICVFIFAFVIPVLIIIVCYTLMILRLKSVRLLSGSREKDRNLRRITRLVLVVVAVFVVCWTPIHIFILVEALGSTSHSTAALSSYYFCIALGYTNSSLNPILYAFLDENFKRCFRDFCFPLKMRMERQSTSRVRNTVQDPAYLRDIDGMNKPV
Delta-type opioid receptor, sequence (P41143 whole entry): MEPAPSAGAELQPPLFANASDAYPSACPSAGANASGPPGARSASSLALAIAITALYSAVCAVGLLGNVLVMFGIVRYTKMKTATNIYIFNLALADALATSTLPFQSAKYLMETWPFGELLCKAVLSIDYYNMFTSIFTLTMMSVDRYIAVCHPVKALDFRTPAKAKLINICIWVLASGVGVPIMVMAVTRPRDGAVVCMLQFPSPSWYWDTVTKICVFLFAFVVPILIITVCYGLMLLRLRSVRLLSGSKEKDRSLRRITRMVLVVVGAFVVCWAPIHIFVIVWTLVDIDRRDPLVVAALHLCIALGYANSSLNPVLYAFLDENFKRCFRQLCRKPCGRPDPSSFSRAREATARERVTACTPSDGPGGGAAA

Row | SMILES | Ki [1] [nM] | Ki [2] [nM] | Ki (Mu-type opioid receptor) [nM]
1 | CN1C[C@@H]2Oc3ccc(O)cc3[C@@]23CCC[C@@H]1C3 [(3R*,6aS*,11aR*)-1,3,4,5,6,11a-Hexahydro-2-methyl-2H-3,6a-methanobenzofuro[2,3-c]azocin-8-ol] | 620 | 2780 | –
2 | CN1C[C@@H]2Oc3c(O)cccc3[C@@]23CCC[C@@H]1C3 [(3R*,6aS*,11aR*)-1,3,4,5,6,11a-Hexahydro-2-methyl-2H-3,6amethanobenzofuro[2,3-c]azocin-10-ol] | 4820 | 3430 | –
3 | Oc1cccc2c1O[C@H]1CN(CCc3ccccc3)[C@@H]3CCC[C@]21C3 [(3R*,6aS*,11aR*)-1,3,4,5,6,11a-Hexahydro-2-phenethyl-2H-3,6a-methanobenzofuro [2,3-c]azocin-10-ol] | 200 | 2840 | 560
4 | CN1CC[C@@]23C[C@@H]1CC[C@H]2Oc1c(O)cccc13 [(4R*,6aS*,11bR*)-2,3,4,5,6,6a-Hexahydro-3-methyl-1H-4,11b-methanobenzofuro[3,2-d]azocine-8-ol] | 910 | – | 3210
5 | CN1CC[C@@]23C[C@@H]1CC[C@H]2Oc1ccc(O)cc13 [(4R*,6aS*,11bR*)-2,3,4,5,6,6a-Hexahydro-3-methyl-1H-4,11bmethanobenzofuro[3,2-d]azocine-10-ol] | – | > 10000 | > 10000
6 | Oc1cccc2c1O[C@@H]1CC[C@H]3C[C@@]21CCN3CCc1ccccc1 [(4R*,6aS*,11bR*)-2,3,4,5,6,6a-Hexahydro-3-phenethyl-1H-4,11b-methanobenzofuro[3,2-d]azocine-8-ol] | 26 | 3710 | 190
7 | Oc1ccc2c(c1)[C@@]13CCN(CCc4ccccc4)[C@@H](CC[C@H]1O2)C3 [(4R*,6aS*,11bR*)-2,3,4,5,6,6a-Hexahydro-3-phenethyl-1H-4,11b-methanobenzofuro[3,2-d]azocine-10-ol] | 78 | 4760 | 740
